Laboratory results from ChEMBL document CHEMBL3871266, “Synthesis and cytotoxic activity of novel A-ring cleaved ursolic acid derivatives in human non-small cell lung cancer cells” (Eur J Med Chem, 2016).
Calls of active or inactive are those of the source. The calls are words filed in the database; no cut-off is given here.

Columns and labels:
[1] = Cytotoxicity against human LKB1-positive NCI-H460 cells assessed as reduction in cell viability measured after 72 hrs by CellTiter-Blue cell viability assay; format: functional, cell-based; conditions: Homo sapiens, NCI-H460, 72 h; read-out: IC50
Summary of the method: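 Monolayer cultures in RPMI-1640 with 10% FBS at 37°C, seeded at 850 (H460 CTR5), 660 (H460 LKB1+/+) or 1780 (H322) cells/well so that the end point reaches 70–80% confluence. Treated 72h; vehicle 0.15% DMSO. CellTiter-Blue added until colour change (50–60, 80–90 or 100–120 min respectively), fluorescence read at 590 nm. IC50 by nonlinear regression; three independent experiments.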

[2] = tested on: NCI-H460; test: Induction of apoptosis in human NCI-H460 cells expressing CTR5 gene assessed as early apoptotic cells at 5 uM measured after 72 hrs by Annexin V-Cy5/propidium iodide staining-based flow cytometry (reference value: 1.7%); format: functional
[3] = tested on: NCI-H460; test: Induction of apoptosis in human NCI-H460 cells expressing CTR5 gene assessed as late apoptotic cells at 5 uM measured after 72 hrs by Annexin V-Cy5/propidium iodide staining-based flow cytometry (reference value: 3.2%); format: functional
[4] = tested on: NCI-H460; test: Induction of apoptosis in human NCI-H460 cells expressing CTR5 gene assessed as decrease in procaspase3 level at 4.5 uM measured after 24 hrs by Western blot analysis; format: functional; parameters: scale not given: the % may be the effect or the level left
Summary of the method: (§1)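 Cells were seeded at 3×10^5 (H460) or 4.2×10^5 (H322) per dish and treated 24h later with DMSO or a concentration series for 24h. Lysed in cold RIPA with phosphatase and protease inhibitors, then sonicated. 30 μg protein run on Bis-Tris gels and transferred to nitrocellulose or PVDF. Detection used infrared secondary antibodies on an Odyssey imager. Signal normalized to β-actin or GAPDH and to DMSO control; three independent experiments.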

[5] = tested on: NCI-H322; test: Induction of apoptosis in human NCI-H322 cells assessed as increase in cleaved caspase7 level at 3 to 5.5 uM measured after 24 hrs by Western blot analysis; format: functional, cell-based; summary of the method: as §1
[6] = tested on: NCI-H460; test: Induction of apoptosis in human NCI-H460 cells expressing CTR5 gene assessed as downregulation of Bcl2 expression at 3 to 5.5 uM measured after 24 hrs by Western blot analysis; format: functional, cell-based; summary of the method: as §1
[7] = tested on: NCI-H460; test: Induction of apoptosis in human NCI-H460 cells expressing CTR5 gene assessed as downregulation of Mcl1 short isoform expression at 3 to 4.5 uM measured after 24 hrs by Western blot analysis; format: functional, cell-based; summary of the method: as §1
[8] = tested on: NCI-H460; test: Induction of apoptosis in human NCI-H460 cells expressing CTR5 gene assessed as early apoptotic cells at 20 uM measured after 72 hrs by Annexin V-Cy5/propidium iodide staining-based flow cytometry (reference value: 1.8%); format: functional
[9] = tested on: NCI-H460; test: Induction of apoptosis in human NCI-H460 cells expressing CTR5 gene assessed as late apoptotic cells at 20 uM measured after 72 hrs by Annexin V-Cy5/propidium iodide staining-based flow cytometry (reference value: 2.7%); format: functional
[10] = tested on: NCI-H460; test: Induction of apoptosis in human NCI-H460 cells expressing CTR5 gene assessed as late apoptotic cells at 4 uM measured after 72 hrs by Annexin V-Cy5/propidium iodide staining-based flow cytometry (reference value: 2.7%); format: functional
[11] = tested on: NCI-H460; test: Induction of apoptosis in human NCI-H460 cells expressing CTR5 gene assessed as viable cells at 4 uM measured after 72 hrs in presence of autophagy inhibitor chloroquine by Annexin V-Cy5/propidium iodide staining-based flow cytometry (reference value: 94.6%); format: functional; conditions: NCI-H460, 72 h, read-out: Activity
[12] = tested on: NCI-H460; test: Induction of apoptosis in human NCI-H460 cells expressing CTR5 gene assessed as early apoptotic cells at 4 uM measured after 72 hrs in presence of autophagy inhibitor chloroquine by Annexin V-Cy5/propidium iodide staining-based flow cytometry (reference value: 1.8%); format: functional
[13] = tested on: NCI-H460; test: Induction of apoptosis in human NCI-H460 cells expressing CTR5 gene assessed as necrotic cells at 4 uM measured after 72 hrs in presence of autophagy inhibitor chloroquine by Annexin V-Cy5/propidium iodide staining-based flow cytometry (reference value: 0.9%); format: functional
[14] = Downregulation of p62 level in human NCI-H460 cells expressing CTR5 gene at 3 to 5.5 uM measured after 24 hrs by Western blot analysis; format: functional, cell-based; summary of the method: as §1
[15] = Downregulation of p62 level in human NCI-H322 cells at 3 to 5.5 uM measured after 24 hrs by Western blot analysis; format: functional, cell-based; summary of the method: as §1
[16] = Upregulation of LC3-2 level in human NCI-H460 cells expressing CTR5 gene at 3.5 uM measured after 24 hrs by reverse-phase protein array method relative to control; format: functional, cell-based
[17] = Upregulation of Atg7 level in human NCI-H460 cells expressing CTR5 gene at 3.5 uM measured after 24 hrs by reverse-phase protein array method relative to control; format: functional, cell-based
[18] = molecular target: Serine/threonine-protein kinase mTOR (Homo sapiens) (UniProt P42345); test: Inhibition of mTOR in human NCI-H460 cells expressing CTR5 gene assessed as decrease in S6 phosphorylation at S240/44 site by reverse-phase protein array method relative to control; format: cell-based
[19] = molecular target: Serine/threonine-protein kinase mTOR (Homo sapiens) (UniProt P42345); test: Inhibition of mTOR in human NCI-H460 cells expressing CTR5 gene assessed as upregulation of EIF4E pS09 level; format: cell-based
[20] = tested on: NCI-H460; test: Induction of autophagy in human NCI-H460 cells expressing CTR5 gene measured after 24 hrs by reverse-phase protein array method; format: functional, cell-based

SMILES: C=C(C)[C@@H]1CC[C@]2(C)[C@H](C[C@@H](F)C34OC(=O)[C@@]5(CC[C@@H](C)[C@H](C)[C@@H]35)CC[C@]42C)[C@@]1(C)CCC(=O)NCCC
- IC50 [1]: 4.4 µM
- Activity [2]: 13.4%
- Activity [3]: 29.1%
- Activity [4]: 29%
- Activity [5]: Active
- Activity [6]: Dose-dependent effect
- Activity [7]: Dose-dependent effect
- Activity [8]: 2.8%
- Activity [9]: 2%
- Activity [10]: 11.5%
- viability at 4 µM [11]: 77.4%
- Activity [12]: 7.6%
- Activity [13]: 3.6%
- Activity [14]: Active
- Activity [15]: Active
- Activity [16]: 10.7%
- Activity [17]: 4.5%
- inhibition [18]: 8.4%
- inhibition [19]: Active
- Activity [20]: Active
